Calls of active or inactive are those of the source. The rule behind the calls is not given here.
Assays:
Heart [1] = test: Myocardial activity in Wistar-Kyoto rat heart assessed as heart rate level at 10 uM relative to untreated control; assay type: functional
Procedure, shortened: (§1)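 Right atria from male Wistar-Kyoto rat hearts in an organ bath of Tyrode's solution gassed with CO2−O2 (1:19) at 36 ± 0.2 °C. Spontaneous beating rate recorded and expressed as % of the pre-treatment control. Means from four to five experiments.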

[2] = Myocardial activity in Wistar-Kyoto rat right atrium exposed to electrical stimulation driven at 2 Hz assessed as muscle contraction at 10 uM relative to untreated control; assay type: functional, Muscle tissue
[3] = Myocardial activity in Wistar-Kyoto rat right atrium exposed to electrical stimulation driven at 2 Hz assessed as muscle contraction at 3 uM relative to untreated control; assay type: functional, Muscle tissue
[4] = Myocardial activity in Wistar-Kyoto rat right ventricle exposed to electrical stimulation driven at 2 Hz assessed as muscle contraction at 30 uM relative to untreated control; assay type: functional, Muscle tissue
Procedure, shortened: (§2)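 Left atrial and right ventricular strips from male Wistar-Kyoto rats, electrically driven, in Tyrode's solution gassed with CO2−O2 (1:19) at 36 ± 0.2 °C. Optimal preload 0.5−1.0 g for maximal developed tension. Contraction recorded by force displacement transducer and expressed as % of the pre-treatment control. Means from four to five experiments.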

[5] = Myocardial activity in Wistar-Kyoto rat left atrium exposed to electrical stimulation driven at 2 Hz assessed as muscle contraction at 10 uM relative to untreated control; assay type: functional, Muscle tissue; procedure, shortened: as §2
Heart [6] = test: Myocardial activity in Wistar-Kyoto rat heart assessed as heart rate level at 3 uM relative to untreated control; assay type: functional; procedure, shortened: as §1
[7] = Myocardial activity in Wistar-Kyoto rat left atrium exposed to electrical stimulation driven at 2 Hz assessed as muscle contraction at 3 uM relative to untreated control; assay type: functional, Muscle tissue; procedure, shortened: as §2
[8] = Myocardial activity in Wistar-Kyoto rat left atrium exposed to electrical stimulation driven at 2 Hz assessed as muscle contraction at 30 uM relative to untreated control; assay type: functional, Muscle tissue; procedure, shortened: as §2
Heart [9] = test: Myocardial activity in Wistar-Kyoto rat heart assessed as heart rate level at 30 uM relative to untreated control; assay type: functional; procedure, shortened: as §1
[10] = Myocardial activity in Wistar-Kyoto rat right ventricle exposed to electrical stimulation driven at 2 Hz assessed as muscle contraction at 3 uM relative to untreated control; assay type: functional, Muscle tissue; procedure, shortened: as §2
[11] = Myocardial activity in Wistar-Kyoto rat right ventricle exposed to electrical stimulation driven at 2 Hz assessed as muscle contraction at 10 uM relative to untreated control; assay type: functional, Muscle tissue; procedure, shortened: as §2
[12] = Myocardial activity in Wistar-Kyoto rat right atrium exposed to electrical stimulation driven at 2 Hz assessed as muscle contraction at 30 uM relative to untreated control; assay type: functional, Muscle tissue
Rattus norvegicus [13] = organism: Rattus norvegicus; test: Positive inotropic effect in Wistar-Kyoto rat left atrium exposed to electrical stimulation driven at 2 Hz assessed as muscle contraction at 3 to 30 uM in presence of 3 uM atenolol relative to untreated control; assay type: functional, tissue-based; conditions: Cardiac atrium
Rattus norvegicus [14] = organism: Rattus norvegicus; test: Positive inotropic effect in Wistar-Kyoto rat left atrium exposed to electrical stimulation driven at 2 Hz assessed as muscle contraction at 3 to 30 uM in presence of 1 uM verapamil relative to untreated control; assay type: functional, tissue-based; conditions: Cardiac atrium
Rattus norvegicus [15] = organism: Rattus norvegicus; test: Positive inotropic effect in Wistar-Kyoto rat left atrium exposed to electrical stimulation driven at 2 Hz assessed as muscle contraction at 3 to 30 uM in presence of 1 uM prazosin relative to untreated control; assay type: functional, tissue-based; conditions: Cardiac atrium

Structure (SMILES)	Activity (Heart [1]) [%]	Activity [2] [%]	Activity [3] [%]	Activity [4] [%]	Activity [5] [%]	Activity (Heart [6]) [%]	Activity [7] [%]	Activity [8] [%]	Activity (Heart [9]) [%]	Activity [10] [%]	Activity [11] [%]	Activity [12] [%]	Activity (Rattus norvegicus [13])	Activity (Rattus norvegicus [14])	Activity (Rattus norvegicus [15])
COc1cc2c(cc1OC)-c1c(O)c(OC)cc3c1[C@@H](C2)NCC3	96	103	101	120	104	100	103	105	79	108	111	105			
CCN1CCc2cc(OC)c(O)c3c2[C@@H]1Cc1cc(OC)c(OC)cc1-3	97	127	93	111	122	97	105	131	84	100	108	162			
COc1cc2c(cc1OC)-c1c(O)c(OC)cc3c1[C@H](C2)N(C)CC3	86	140	104	163	180	92	110	243	82	125	154	180	Active	Active	Active
COc1cc2c(cc1OC)-c1c(O)c(OC)cc3c1[C@H](C2)NCC3	78	99	99	90	93	91	94	89	61	102	96	117			
CCCN1CCc2cc(OC)c(O)c3c2[C@H]1Cc1cc(OC)c(OC)cc1-3	79	131	121	96	105	88	101	99	68	100	100	141			
COc1cc2c(cc1OC)-c1c(O)c(OC)cc3c1[C@@H](C2)N(C)CC3	85	121	106	72	103	92	106	100	69	93	80	129			
CCCN1CCc2cc(OC)c(O)c3c2[C@@H]1Cc1cc(OC)c(OC)cc1-3	80	103	103	75	90	91	99	74	61	95	85	103			

— ChEMBL document CHEMBL2331165, “Semisynthesis and myocardial activity of thaliporphine N-homologues” (2013)
